Test results from ChEMBL document CHEMBL5705905, “Pharmacological targeting of kinases MST1 and MST2 augments tissue repair and regeneration” (Sci Transl Med, 2016).
Calls of active or inactive are those of the source. The calls are words filed in the database; no cut-off is given here.

Tests used:
[1] = target: Cyclin-G-associated kinase (Homo sapiens) (UniProt O14976); test: Inhibition of GAK (unknown origin) assessed as remaining activity at 1 uM by Kinome scan method relative to control
[2] = target: MAP/microtubule affinity-regulating kinase 3 (Homo sapiens) (UniProt P27448); test: Inhibition of MARK3 (unknown origin) assessed as remaining activity at 1 uM by Kinome scan method relative to control
MAP/microtubule affinity-regulating kinase 3 (Homo sapiens), sequence (P27448 whole entry, looked up): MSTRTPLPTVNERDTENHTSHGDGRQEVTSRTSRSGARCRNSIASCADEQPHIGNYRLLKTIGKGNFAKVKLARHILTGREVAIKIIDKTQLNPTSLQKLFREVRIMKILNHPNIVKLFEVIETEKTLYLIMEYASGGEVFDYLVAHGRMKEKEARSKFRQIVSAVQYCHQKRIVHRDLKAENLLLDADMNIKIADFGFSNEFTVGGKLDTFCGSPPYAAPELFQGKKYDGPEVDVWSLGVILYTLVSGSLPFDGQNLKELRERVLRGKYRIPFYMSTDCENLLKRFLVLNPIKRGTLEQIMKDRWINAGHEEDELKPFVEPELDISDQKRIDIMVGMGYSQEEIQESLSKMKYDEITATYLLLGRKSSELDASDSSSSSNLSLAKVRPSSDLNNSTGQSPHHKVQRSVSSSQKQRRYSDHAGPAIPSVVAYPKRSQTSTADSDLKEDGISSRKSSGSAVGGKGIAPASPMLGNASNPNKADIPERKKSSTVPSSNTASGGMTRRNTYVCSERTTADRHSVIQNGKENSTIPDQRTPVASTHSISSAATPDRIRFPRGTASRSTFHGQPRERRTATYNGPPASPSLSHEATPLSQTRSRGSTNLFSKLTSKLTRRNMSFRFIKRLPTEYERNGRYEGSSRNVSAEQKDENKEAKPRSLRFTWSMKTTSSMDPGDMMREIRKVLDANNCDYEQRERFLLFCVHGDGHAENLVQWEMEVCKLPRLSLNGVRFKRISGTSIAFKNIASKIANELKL

[3] = target: Interleukin-1 receptor-associated kinase 4 (Homo sapiens) (UniProt Q9NWZ3); test: Inhibition of IRAK4 (unknown origin) assessed as remaining activity at 1 uM by Kinome scan method relative to control
[4] = Acute toxicity in wild-type mouse assessed as ratio of liver weight to body weight at 1 mg/kg,ip administrated twice daily for 6 days; assay type: organism-based; details: in vivo, 144 h, time 6 day
In short: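 Wild-type mice underwent two-thirds partial hepatectomy with vehicle or 1 mg/kg i.p. twice per day, starting with a dose before surgery. Liver/body weight ratio was followed over postoperative days, n = 5; means ± SD.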

[5] = target: Cytoplasmic tyrosine-protein kinase BMX (Homo sapiens) (UniProt P51813); test: Inhibition of BMX (unknown origin) assessed as remaining activity at 1 uM by Kinome scan method relative to control
Cytoplasmic tyrosine-protein kinase BMX (Homo sapiens), sequence (P51813 whole entry): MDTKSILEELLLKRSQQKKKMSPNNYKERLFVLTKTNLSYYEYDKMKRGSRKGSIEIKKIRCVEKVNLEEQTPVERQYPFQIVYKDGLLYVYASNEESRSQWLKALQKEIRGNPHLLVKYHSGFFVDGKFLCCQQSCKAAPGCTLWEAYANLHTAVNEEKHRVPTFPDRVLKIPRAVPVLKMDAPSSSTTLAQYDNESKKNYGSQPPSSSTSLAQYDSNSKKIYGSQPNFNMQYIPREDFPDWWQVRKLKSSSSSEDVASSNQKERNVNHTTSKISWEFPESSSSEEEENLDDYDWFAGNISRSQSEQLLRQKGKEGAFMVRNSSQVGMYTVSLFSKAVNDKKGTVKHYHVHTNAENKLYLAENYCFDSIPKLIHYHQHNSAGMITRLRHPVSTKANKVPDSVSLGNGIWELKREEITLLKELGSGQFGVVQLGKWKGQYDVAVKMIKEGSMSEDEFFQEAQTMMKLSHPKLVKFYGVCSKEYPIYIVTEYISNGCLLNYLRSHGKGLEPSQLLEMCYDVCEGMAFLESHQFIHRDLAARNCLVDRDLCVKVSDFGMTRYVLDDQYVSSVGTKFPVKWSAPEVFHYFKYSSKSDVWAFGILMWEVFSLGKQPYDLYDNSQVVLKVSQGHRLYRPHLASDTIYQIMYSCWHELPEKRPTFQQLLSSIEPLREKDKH
In short: (§1)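 Active-site-dependent competition-binding (KINOMEscan) panel of 468 kinases, test compound at 1 μM (from a 10 mM DMSO stock). Read-out is ctrl% = (test signal − positive control signal)/(negative control signal − positive control signal) × 100. DMSO is the negative control (100%) and a control compound is the positive control (0%). Lower ctrl% means tighter binding.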

[6] = target: STE20-like serine/threonine-protein kinase (Homo sapiens) (UniProt Q9H2G2); test: Inhibition of SLK (unknown origin) assessed as remaining activity at 1 uM by Kinome scan method relative to control
[7] = target: Serine/threonine-protein kinase 3 (Homo sapiens, UniProt Q13188, Y101F)
Serine/threonine-protein kinase 3 (Homo sapiens, UniProt Q13188, Y101F), sequence (Q13188 whole entry Y101F): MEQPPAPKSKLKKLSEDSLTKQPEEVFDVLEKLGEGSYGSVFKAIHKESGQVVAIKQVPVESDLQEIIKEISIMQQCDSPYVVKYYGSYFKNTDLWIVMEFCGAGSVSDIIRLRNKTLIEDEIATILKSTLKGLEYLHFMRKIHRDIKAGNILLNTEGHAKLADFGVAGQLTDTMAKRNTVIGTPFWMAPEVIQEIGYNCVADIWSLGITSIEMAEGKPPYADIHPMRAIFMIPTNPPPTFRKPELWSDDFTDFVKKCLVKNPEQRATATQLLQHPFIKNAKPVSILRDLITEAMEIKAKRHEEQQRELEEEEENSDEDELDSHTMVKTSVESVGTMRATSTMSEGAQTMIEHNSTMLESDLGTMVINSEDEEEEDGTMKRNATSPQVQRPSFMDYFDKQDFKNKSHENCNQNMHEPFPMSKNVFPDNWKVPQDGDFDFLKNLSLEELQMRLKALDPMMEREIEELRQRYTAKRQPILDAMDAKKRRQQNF

[8] = target: T1, Serine/threonine-protein kinase 3 (Homo sapiens, UniProt Q13188); test: Inhibition of recombinant His-tagged full-length MST2 (unknown origin) expressing in Escherichia coli assessed as MOB1a phosphorylation level incubated for 30 min in the presence of 10 uM ATP by immunoblot analysis
T1 sequence (Q13188 whole entry): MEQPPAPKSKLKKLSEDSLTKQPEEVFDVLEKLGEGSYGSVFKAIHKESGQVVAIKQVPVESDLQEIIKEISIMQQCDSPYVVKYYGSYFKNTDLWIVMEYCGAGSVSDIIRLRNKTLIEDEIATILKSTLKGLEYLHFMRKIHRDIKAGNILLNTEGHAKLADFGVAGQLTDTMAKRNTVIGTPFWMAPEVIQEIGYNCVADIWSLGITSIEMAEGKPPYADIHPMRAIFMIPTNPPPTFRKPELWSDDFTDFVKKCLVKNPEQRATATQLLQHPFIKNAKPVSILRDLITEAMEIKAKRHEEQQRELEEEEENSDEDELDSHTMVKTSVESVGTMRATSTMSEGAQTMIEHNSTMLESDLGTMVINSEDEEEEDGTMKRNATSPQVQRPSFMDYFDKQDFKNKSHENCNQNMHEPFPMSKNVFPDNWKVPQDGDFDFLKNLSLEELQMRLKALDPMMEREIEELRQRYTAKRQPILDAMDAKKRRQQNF

[9] = target: Phosphatidylinositol 4,5-bisphosphate 3-kinase catalytic subunit alpha isoform (Homo sapiens) (UniProt P42336); test: Inhibition of PIK3CA (unknown origin) assessed as remaining activity at 1 uM by Kinome scan method relative to control
[10] = target: Serine/threonine-protein kinase Sgk1 (Homo sapiens) (UniProt O00141); test: Inhibition of SGK (unknown origin) assessed as remaining activity at 1 uM by Kinome scan method relative to control
[11] = target: Serine/threonine-protein kinase TNNI3K (Homo sapiens) (UniProt Q59H18); test: Inhibition of TNNI3K (unknown origin) assessed as remaining activity at 1 uM by Kinome scan method relative to control
Serine/threonine-protein kinase TNNI3K (Homo sapiens), sequence (Q59H18 whole entry): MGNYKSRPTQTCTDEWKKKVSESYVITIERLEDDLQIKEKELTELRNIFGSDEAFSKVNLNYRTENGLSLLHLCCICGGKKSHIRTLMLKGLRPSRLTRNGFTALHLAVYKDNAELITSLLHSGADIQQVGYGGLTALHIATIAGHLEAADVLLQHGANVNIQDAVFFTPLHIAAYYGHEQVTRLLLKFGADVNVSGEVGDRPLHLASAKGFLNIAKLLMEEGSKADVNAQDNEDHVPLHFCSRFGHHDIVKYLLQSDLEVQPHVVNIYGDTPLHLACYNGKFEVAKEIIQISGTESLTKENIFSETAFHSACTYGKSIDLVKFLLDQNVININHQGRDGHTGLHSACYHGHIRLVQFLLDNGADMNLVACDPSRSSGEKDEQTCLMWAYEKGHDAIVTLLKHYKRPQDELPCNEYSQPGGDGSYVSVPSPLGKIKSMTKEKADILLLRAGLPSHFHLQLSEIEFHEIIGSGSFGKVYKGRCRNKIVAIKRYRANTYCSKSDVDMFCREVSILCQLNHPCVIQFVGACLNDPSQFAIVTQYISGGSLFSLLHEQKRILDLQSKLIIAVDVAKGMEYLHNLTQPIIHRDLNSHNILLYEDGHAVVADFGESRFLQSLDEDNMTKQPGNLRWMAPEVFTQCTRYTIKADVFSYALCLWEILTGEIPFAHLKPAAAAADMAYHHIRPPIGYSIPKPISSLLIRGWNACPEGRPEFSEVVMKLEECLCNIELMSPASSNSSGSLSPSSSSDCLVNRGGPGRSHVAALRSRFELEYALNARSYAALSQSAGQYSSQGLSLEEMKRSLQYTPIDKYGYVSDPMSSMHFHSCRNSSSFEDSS

[12] = target: T1, Serine/threonine-protein kinase 3
[13] = test system: Tyrosine-protein kinase ABL1 (Homo sapiens), P00519 [F317L]; test: Inhibition of phosphorylated ABL1 F317L mutant (unknown origin) assessed as remaining activity at 1 uM by Kinome scan method relative to control
[14] = target: Non-receptor tyrosine-protein kinase TYK2 (Homo sapiens, UniProt P29597); test: Inhibition of TYK2 JH1domain-catalytic (unknown origin) in presence of ATP by enzymatic assay
[15] = target: Ephrin type-B receptor 6 (Homo sapiens) (UniProt O15197); test: Inhibition of EPHB6 (unknown origin) assessed as remaining activity at 1 uM by Kinome scan method relative to control
[16] = target: Serine/threonine-protein kinase OSR1 (Homo sapiens) (UniProt O95747); test: Inhibition of OSR1 (unknown origin) assessed as remaining activity at 1 uM by Kinome scan method relative to control
Serine/threonine-protein kinase OSR1 (Homo sapiens), sequence (O95747 2-527 limits assumed): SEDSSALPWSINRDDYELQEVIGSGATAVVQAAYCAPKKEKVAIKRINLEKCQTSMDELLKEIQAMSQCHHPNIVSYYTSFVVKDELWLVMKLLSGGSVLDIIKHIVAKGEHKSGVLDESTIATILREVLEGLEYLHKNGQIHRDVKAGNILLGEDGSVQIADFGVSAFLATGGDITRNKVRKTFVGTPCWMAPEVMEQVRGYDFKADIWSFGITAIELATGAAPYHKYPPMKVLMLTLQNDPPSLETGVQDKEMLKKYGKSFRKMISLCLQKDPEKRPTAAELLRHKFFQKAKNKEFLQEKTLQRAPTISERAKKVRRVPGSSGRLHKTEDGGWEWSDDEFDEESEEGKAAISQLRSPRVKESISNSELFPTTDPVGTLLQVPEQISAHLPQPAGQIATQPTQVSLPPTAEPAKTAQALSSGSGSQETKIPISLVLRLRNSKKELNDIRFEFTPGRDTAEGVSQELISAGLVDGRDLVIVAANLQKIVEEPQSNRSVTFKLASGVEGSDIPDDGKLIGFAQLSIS

[17] = target: Mitogen-activated protein kinase 13 (Homo sapiens) (UniProt O15264); test: Inhibition of P38delta (unknown origin) assessed as remaining activity at 1 uM by Kinome scan method relative to control
Mitogen-activated protein kinase 13 (Homo sapiens), sequence (O15264 whole entry): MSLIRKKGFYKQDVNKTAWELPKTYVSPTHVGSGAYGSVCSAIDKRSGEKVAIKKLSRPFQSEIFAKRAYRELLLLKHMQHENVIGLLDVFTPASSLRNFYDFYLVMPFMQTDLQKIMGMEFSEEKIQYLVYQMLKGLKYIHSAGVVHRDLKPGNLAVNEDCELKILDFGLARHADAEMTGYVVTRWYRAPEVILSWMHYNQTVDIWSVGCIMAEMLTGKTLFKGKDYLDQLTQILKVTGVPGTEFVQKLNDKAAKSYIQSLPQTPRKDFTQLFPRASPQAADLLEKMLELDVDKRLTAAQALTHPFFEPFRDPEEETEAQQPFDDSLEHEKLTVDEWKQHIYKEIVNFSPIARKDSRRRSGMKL

Mus musculus [18] = test: Protection against APAP induced liver injury in mouse assessed as continual expansion of centrilobular necrotic lesions at 1 mg/kg, ip administered at 1.5 hrs by TUNEL staining; assay type: functional, organism-based
[19] = test system: Proto-oncogene tyrosine-protein kinase receptor Ret (Homo sapiens), P07949 [V804L]; test: Inhibition of RET V804L (unknown origin) assessed as remaining activity at 1 uM by Kinome scan method relative to control
[20] = target: Interleukin-1 receptor-associated kinase 1 (Homo sapiens) (UniProt P51617); test: Inhibition of IRAK1 (unknown origin) assessed as remaining activity at 1 uM by Kinome scan method relative to control
Interleukin-1 receptor-associated kinase 1 (Homo sapiens), sequence (P51617 whole entry, looked up, canonical isoform): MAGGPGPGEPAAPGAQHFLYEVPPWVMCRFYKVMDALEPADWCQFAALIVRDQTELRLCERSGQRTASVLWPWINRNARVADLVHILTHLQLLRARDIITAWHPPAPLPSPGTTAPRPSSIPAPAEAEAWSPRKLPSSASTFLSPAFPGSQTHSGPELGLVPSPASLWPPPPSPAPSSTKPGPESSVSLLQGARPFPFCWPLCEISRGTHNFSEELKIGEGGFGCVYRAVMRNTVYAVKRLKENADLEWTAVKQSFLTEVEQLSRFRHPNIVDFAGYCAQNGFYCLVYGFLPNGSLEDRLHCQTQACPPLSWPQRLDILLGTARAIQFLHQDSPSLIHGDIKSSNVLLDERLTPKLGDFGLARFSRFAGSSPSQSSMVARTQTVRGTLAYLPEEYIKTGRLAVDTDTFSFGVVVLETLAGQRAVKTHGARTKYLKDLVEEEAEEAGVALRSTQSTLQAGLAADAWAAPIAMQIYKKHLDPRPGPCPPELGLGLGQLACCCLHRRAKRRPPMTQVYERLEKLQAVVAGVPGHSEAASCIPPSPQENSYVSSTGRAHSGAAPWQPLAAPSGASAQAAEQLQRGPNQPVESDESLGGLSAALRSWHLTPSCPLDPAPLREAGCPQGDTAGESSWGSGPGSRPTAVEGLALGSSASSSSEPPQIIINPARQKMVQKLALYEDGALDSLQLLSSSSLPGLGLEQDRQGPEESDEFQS

[21] = test system: Phosphatidylinositol 4,5-bisphosphate 3-kinase catalytic subunit alpha isoform (Homo sapiens), P42336 [E542K]; test: Inhibition of PIK3CA E542K mutant (unknown origin) assessed as remaining activity at 1 uM by Kinome scan method relative to control
[22] = target: Serine/threonine-protein kinase Nek6 (Homo sapiens) (UniProt Q9HC98); test: Inhibition of NEK6 (unknown origin) assessed as remaining activity at 1 uM by Kinome scan method relative to control
Serine/threonine-protein kinase Nek6 (Homo sapiens), sequence (Q9HC98 whole entry): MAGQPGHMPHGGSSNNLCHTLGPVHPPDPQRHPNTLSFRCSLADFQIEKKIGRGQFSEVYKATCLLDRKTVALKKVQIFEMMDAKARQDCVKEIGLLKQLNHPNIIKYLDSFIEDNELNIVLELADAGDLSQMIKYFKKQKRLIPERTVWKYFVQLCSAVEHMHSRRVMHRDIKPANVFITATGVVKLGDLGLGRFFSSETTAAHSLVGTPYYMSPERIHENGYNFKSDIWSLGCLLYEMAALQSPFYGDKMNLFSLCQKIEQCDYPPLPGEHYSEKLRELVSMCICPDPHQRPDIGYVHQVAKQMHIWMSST

Mus musculus [23] = test: Protection against APAP induced liver injury in mouse assessed as decrease in ALT level at 1 mg/kg, ip administered at 2.5 hrs in the presence of NAC; assay type: functional, organism-based; details: Serum
[24] = target: Ribosomal protein S6 kinase alpha-4 (Homo sapiens) (UniProt O75676); test: Inhibition of C-terminal kinase domain RPS6KA4 (unknown origin) assessed as remaining activity at 1 uM by Kinome scan method relative to control; in short: as §1
[25] = Acute toxicity in wild-type mouse assessed as low level in oval cell expansion by at 1 mg/kg,ip administrated daily for 2 months by immunohistochemical staining; assay type: organism-based; details: in vivo, 1460 h

Question: Which Activity [1] does the source give for CN1C(=O)c2sccc2N(C)c2nc(Nc3ccc(S(N)(=O)=O)cc3)ncc21 here?
Answer: 48%

Question: And the Activity [2]?
Answer: 98%

Question: What about the Activity [3] of the same molecule?
Answer: 100%

Question: And the Activity [4]?
Answer: Non-Toxic

Question: And the Activity [5]?
Answer: 90%

Question: And the Activity [6]?
Answer: 100%

Question: And the IC50 [7]?
Answer: 361 nM

Question: What about the IC50 [8] of the same molecule?
Answer: 34 nM

Question: And the Activity [9]?
Answer: 88%

Question: And the Activity [10]?
Answer: 96%

Question: And the Activity [11]?
Answer: 100%

Question: What about the IC50 [12] of the same molecule?
Answer: 38.8 nM

Question: And the Activity [13]?
Answer: 14%

Question: And the IC50 [14]?
Answer: 1.9 nM

Question: And the Activity [15]?
Answer: 100%

Question: And the Activity [16]?
Answer: 81%

Question: And the Activity [17]?
Answer: 94%

Question: And the Activity (Mus musculus [18])?
Answer: Active

Question: And the Activity [19]?
Answer: 78%

Question: What about the Activity [20] of the same molecule?
Answer: 51%

Question: What about the Activity [21] of the same molecule?
Answer: 48%

Question: What about the Activity [22] of the same molecule?
Answer: 97%

Question: And the Activity (Mus musculus [23])?
Answer: Active

Question: And the Activity [24]?
Answer: 69%

Question: And the Activity [25]?
Answer: Toxic
